Reference: ChEMBL document CHEMBL1143812, “A novel bis-tetrahydrofuranylurethane-containing nonpeptidic protease inhibitor (PI), GRL-98065, is potent against multiple-PI-resistant human immunodeficiency virus in vitro” (Antimicrob Agents Chemother, 2007)

How the values were obtained:
[1] = system: Human immunodeficiency virus 1; assay: Antiviral activity against ritonavir-resistant HIV1 in MT4 cells assessed as inhibition of p24 Gag protein expression by MTT assay; assay type: functional, organism-based; details: Human immunodeficiency virus 1, MT4
Procedure, shortened: (§1)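 MT-4 cells (10^5/ml) infected with 100 TCID50s of wild-type or PI-resistant NL4-3 virus and incubated at 37°C with or without graded drug concentrations. On day 7, supernatant p24 Gag was measured by chemiluminescent enzyme immunoassay. […] Assays were run in duplicate or triplicate.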

[2] = system: Human immunodeficiency virus 1; assay: Antiviral activity against idinavir-resistant HIV1 in MT4 cells assessed as inhibition of p24 Gag protein expression by MTT assay; assay type: functional, organism-based; details: Human immunodeficiency virus 1, MT4; procedure, shortened: as §1
[3] = system: Human immunodeficiency virus 1; assay: Antiviral activity against nelfinavir-resistant HIV1 in MT4 cells assessed as inhibition of p24 Gag protein expression by MTT assay; assay type: functional, organism-based; details: Human immunodeficiency virus 1, MT4; procedure, shortened: as §1
[4] = system: Human immunodeficiency virus 1; assay: Antiviral activity against atazanavir-resistant HIV1 in MT4 cells assessed as inhibition of p24 Gag protein expression by MTT assay; assay type: functional, organism-based; details: Human immunodeficiency virus 1, MT4; procedure, shortened: as §1
[5] = system: Human immunodeficiency virus 1; assay: Antiviral activity against lopinavir-resistant HIV1 in MT4 cells assessed as inhibition of p24 Gag protein expression by MTT assay; assay type: functional, organism-based; details: Human immunodeficiency virus 1, MT4; procedure, shortened: as §1
[6] = system: Human immunodeficiency virus 1; assay: Antiviral activity against amprenavir-resistant HIV1 in MT4 cells assessed as inhibition of p24 Gag protein expression by MTT assay; assay type: functional, organism-based; details: Human immunodeficiency virus 1, MT4; procedure, shortened: as §1
[7] = system: Human immunodeficiency virus 1; assay: Antiviral activity against HIV1 GRL98065p20 in MT4 cells assessed as inhibition of p24 Gag protein expression by MTT assay; assay type: functional, organism-based; details: Human immunodeficiency virus 1, MT4; procedure, shortened: as §1
[8] = system: Human immunodeficiency virus 1; assay: Antiviral activity against HIV1 GRL98065p30 in MT4 cells assessed as inhibition of p24 Gag protein expression by MTT assay; assay type: functional, organism-based; details: Human immunodeficiency virus 1, MT4; procedure, shortened: as §1
[9] = system: Human immunodeficiency virus 1; assay: Antiviral activity against HIV1 GRL98065p40 in MT4 cells assessed as inhibition of p24 Gag protein expression by MTT assay; assay type: functional, organism-based; details: Human immunodeficiency virus 1, MT4; procedure, shortened: as §1
[10] = system: Human immunodeficiency virus 1; assay: Antiviral activity against wild type HIV1 ERS104prc X4 in phytohemagglutininin-activated PBMCs assessed as inhibition of p24 Gag protein expression by MTT assay; assay type: functional, organism-based
Procedure, shortened: (§2)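 PHA-activated PBMCs (10^6/ml) infected with 50 TCID50s of each isolate and cultured with or without drug in 10-fold serial dilutions. The read-out was supernatant p24 Gag by chemiluminescent enzyme immunoassay. Assays were run in duplicate or triplicate, with one donor per experiment and three donors in total.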

[11] = system: Human immunodeficiency virus 1; assay: Antiviral activity against HIV1 MDR/TM X4 in phytohemagglutininin-activated PBMCs assessed as inhibition of p24 Gag protein expression by MTT assay; assay type: functional, organism-based
Procedure, shortened: (§3)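 PHA-activated PBMCs (10^6/ml) infected with 50 TCID50s of each isolate and cultured with or without drug in 10-fold serial dilutions. The read-out was supernatant p24 Gag by chemiluminescent enzyme immunoassay. […] Assays were run in duplicate or triplicate, with one donor per experiment and three donors in total.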

[12] = system: Human immunodeficiency virus 1; assay: Antiviral activity against HIV1 MDR/MM R5 in phytohemagglutininin-activated PBMCs assessed as inhibition of p24 Gag protein expression by MTT assay; assay type: functional, organism-based; procedure, shortened: as §3
[13] = system: Human immunodeficiency virus 1; assay: Antiviral activity against HIV1 MDR/JSL R5 in phytohemagglutininin-activated PBMCs assessed as inhibition of p24 Gag protein expression by MTT assay; assay type: functional, organism-based; procedure, shortened: as §3
[14] = system: Human immunodeficiency virus 1; assay: Antiviral activity against HIV1 MDR/B X4 in phytohemagglutininin-activated PBMCs assessed as inhibition of p24 Gag protein expression by MTT assay; assay type: functional, organism-based; procedure, shortened: as §3
[15] = system: Human immunodeficiency virus 1; assay: Antiviral activity against HIV1 MDR/C X4 in phytohemagglutininin-activated PBMCs assessed as inhibition of p24 Gag protein expression by MTT assay; assay type: functional, organism-based; procedure, shortened: as §3
[16] = system: Human immunodeficiency virus 1; assay: Antiviral activity against HIV1 MDR/G X4 in phytohemagglutininin-activated PBMCs assessed as inhibition of p24 Gag protein expression by MTT assay; assay type: functional, organism-based; procedure, shortened: as §2
[17] = system: Human immunodeficiency virus 1; assay: Antiviral activity against HIV1 92UG029 X4 subtype A in phytohemagglutininin-activated PBMCs assessed as inhibition of p24 Gag protein expression by MTT assay; assay type: functional, organism-based; procedure, shortened: as §3
[18] = system: Human immunodeficiency virus 1; assay: Antiviral activity against HIV1 92UG037 subtype A R5 in phytohemagglutininin-activated PBMCs assessed as inhibition of p24 Gag protein expression by MTT assay; assay type: functional, organism-based; procedure, shortened: as §3
[19] = system: Human immunodeficiency virus 1; assay: Antiviral activity against HIV1 BaL R5 subtype B in phytohemagglutininin-activated PBMCs assessed as inhibition of p24 Gag protein expression by MTT assay; assay type: functional, organism-based; procedure, shortened: as §2
[20] = system: Human immunodeficiency virus 1; assay: Antiviral activity against HIV1 97ZA003 R5 subtype C in phytohemagglutininin-activated PBMCs assessed as inhibition of p24 Gag protein expression by MTT assay; assay type: functional, organism-based; procedure, shortened: as §3
[21] = system: Human immunodeficiency virus 1; assay: Antiviral activity against HIV1 92TH019 R5 subtype E in phytohemagglutininin-activated PBMCs assessed as inhibition of p24 Gag protein expression by MTT assay; assay type: functional, organism-based; procedure, shortened: as §3
[22] = system: Human immunodeficiency virus 1; assay: Antiviral activity against saquinavir-resistant HIV1 in MT4 cells assessed as inhibition of p24 Gag protein expression by MTT assay; assay type: functional, organism-based; details: Human immunodeficiency virus 1, MT4; procedure, shortened: as §1
[23] = system: Human immunodeficiency virus 1; assay: Antiviral activity against HIV1 LAI in MT2 cells assessed as inhibition of p24 Gag protein expression by MTT assay; assay type: functional, organism-based; details: Human immunodeficiency virus 1, LAI
Procedure, shortened: (§4)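 MT-2 cells (2 × 10^4/ml) were infected with 100 TCID50s of the HIV-1LAI, HIV-2EHO or HIV-2ROD strain. They were cultured with serial drug concentrations at 37°C for 7 days. MTT was then added for 4 h at 37°C, formazan was dissolved in acidified isopropanol with 4% Triton X-100, and optical density was read. EC50 is the mean of three independent experiments, each run in duplicate.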

[24] = system: Human immunodeficiency virus 2; assay: Antiviral activity against HIV2 EHO in MT2 cells assessed as inhibition of p24 Gag protein expression by MTT assay; assay type: functional, organism-based; details: Human immunodeficiency virus 2, EHO; procedure, shortened: as §4
[25] = system: Human immunodeficiency virus 2; assay: Antiviral activity against HIV2 ROD in MT2 cells assessed as inhibition of p24 Gag protein expression by MTT assay; assay type: functional, organism-based; details: Human immunodeficiency virus 2, ROD; procedure, shortened: as §4
[26] = Cytotoxicity against human MT2 cells assessed as inhibition of p24 Gag protein expression by MTT assay; assay type: cell-based
[27] = system: Human immunodeficiency virus 1; assay: Antiviral activity against HIV1 NL4-3 in MT4 cells by MTT assay; assay type: functional, organism-based; details: Human immunodeficiency virus 1, NL4-3, MT4

SMILES: COC(=O)N[C@H](C(=O)N[C@@H](Cc1ccccc1)[C@@H](O)CN(Cc1ccc(-c2ccccn2)cc1)NC(=O)[C@@H](NC(=O)OC)C(C)(C)C)C(C)(C)C [ATAZANAVIR]
- EC50 [1]: 0.018 µM
- EC50 [2]: 0.06 µM
- EC50 [3]: 0.021 µM
- EC50 [4]: 0.33 µM
- EC50 [5]: 0.04 µM
- EC50 [6]: 0.003 µM
- EC50 [7]: 0.006 µM
- EC50 [8]: 0.008 µM
- EC50 [9]: 0.011 µM
- EC50 [10]: 0.0038 µM
- EC50 [11]: 0.038 µM
- EC50 [12]: 0.045 µM
- EC50 [13]: 0.54 µM
- EC50 [14]: 0.25 µM
- EC50 [15]: 0.021 µM
- EC50 [16]: 0.032 µM
- EC50 [17]: 0.006 µM
- EC50 [18]: 0.0025 µM
- EC50 [19]: 0.0013 µM
- EC50 [20]: 0.0034 µM
- EC50 [21]: 0.0027 µM
- EC50 [22]: 0.326 µM
- EC50 [23]: 0.0048 µM
- EC50 [24]: 0.005 µM
- EC50 [25]: 0.013 µM
- CC50 [26]: 27.6 µM
- EC50 [27]: 0.0042 µM

SMILES: CC(C)CN(C[C@@H](O)[C@H](Cc1ccccc1)NC(=O)O[C@H]1CO[C@H]2OCC[C@H]21)S(=O)(=O)c1ccc2c(c1)OCO2
- EC50 [1]: 0.0025 µM
- EC50 [2]: 0.0037 µM
- EC50 [3]: 0.0024 µM
- EC50 [4]: 0.0015 µM
- EC50 [5]: 0.0075 µM
- EC50 [6]: 0.032 µM
- EC50 [7]: 0.0038 µM
- EC50 [8]: 0.008 µM
- EC50 [9]: 0.18 µM
- EC50 [10]: 0.0005 µM
- EC50 [11]: 0.0032 µM
- EC50 [12]: 0.0038 µM
- EC50 [13]: 0.006 µM
- EC50 [14]: 0.0039 µM
- EC50 [15]: 0.0027 µM
- EC50 [16]: 0.0034 µM
- EC50 [17]: 0.0005 µM
- EC50 [18]: 0.0004 µM
- EC50 [19]: 0.0002 µM
- EC50 [20]: 0.0005 µM
- EC50 [21]: 0.0003 µM
- EC50 [22]: 0.006 µM
- EC50 [23]: 0.0005 µM
- EC50 [24]: 0.0032 µM
- EC50 [25]: 0.0045 µM
- CC50 [26]: 35.7 µM
- EC50 [27]: 0.0003 µM

SMILES: CC(C)(C)NC(=O)[C@@H]1CN(Cc2cccnc2)CCN1C[C@@H](O)C[C@@H](Cc1ccccc1)C(=O)N[C@H]1c2ccccc2C[C@H]1O
- EC50 [1]: 0.25 µM
- EC50 [2]: > 1 µM
- EC50 [3]: 0.27 µM
- EC50 [4]: 0.388 µM
- EC50 [5]: > 1 µM
- EC50 [6]: 0.2 µM
- EC50 [7]: 0.04 µM
- EC50 [8]: 0.059 µM
- EC50 [9]: 0.28 µM
- EC50 [10]: 0.024 µM
- EC50 [11]: > 1 µM
- EC50 [12]: > 1 µM
- EC50 [13]: > 1 µM
- EC50 [14]: > 1 µM
- EC50 [15]: > 1 µM
- EC50 [16]: 0.64 µM
- EC50 [17]: 0.044 µM
- EC50 [18]: 0.034 µM
- EC50 [19]: 0.022 µM
- EC50 [20]: 0.037 µM
- EC50 [21]: 0.021 µM
- EC50 [22]: > 1 µM
- EC50 [23]: 0.048 µM
- EC50 [24]: 0.024 µM
- EC50 [25]: 0.054 µM
- CC50 [26]: 69.8 µM

SMILES: CC(C)(C)NC(=O)[C@@H]1C[C@@H]2CCCC[C@@H]2CN1C[C@@H](O)[C@H](Cc1ccccc1)NC(=O)[C@H](CC(N)=O)NC(=O)c1ccc2ccccc2n1
- EC50 [1]: 0.01 µM
- EC50 [2]: 0.059 µM
- EC50 [3]: 0.024 µM
- EC50 [4]: 0.037 µM
- EC50 [5]: 0.032 µM
- EC50 [6]: 0.031 µM
- EC50 [7]: 0.012 µM
- EC50 [8]: 0.022 µM
- EC50 [9]: 0.032 µM
- EC50 [10]: 0.008 µM
- EC50 [11]: 0.18 µM
- EC50 [12]: 0.14 µM
- EC50 [13]: 0.29 µM
- EC50 [14]: 0.27 µM
- EC50 [15]: 0.035 µM
- EC50 [16]: 0.033 µM
- EC50 [17]: 0.0048 µM
- EC50 [18]: 0.0032 µM
- EC50 [19]: 0.0083 µM
- EC50 [20]: 0.0067 µM
- EC50 [21]: 0.003 µM
- EC50 [22]: > 1 µM
- EC50 [23]: 0.008 µM
- EC50 [24]: 0.003 µM
- EC50 [25]: 0.0043 µM
- CC50 [26]: 16.4 µM
- EC50 [27]: 0.007 µM
